# Results collected from several papers.
# Each line is one published result; the experiments were not run side by side.
# Target: Mu-type opioid receptor (OPRM1, Homo sapiens, UniProt P35372)
# Observed: ligand displacement
SMILES,technique,tested at,inhibition [%]
COc1ccc(-n2nc(OCCCN3CCCCC3)ccc2=O)cc1,,1 µM,45.8
CCN(Cc1ccccc1C(F)(F)F)C(=O)C1CCN(S(=O)(=O)c2ccc3[nH]ncc3c2)CC1,radioligand,10 µM,5
COc1cc(NC(C)=O)c(Cl)cc1C(=O)Nc1nccs1,,10 µM,-5.3
O=C(Nc1ccc(S(=O)(=O)N2CCC(Cl)CC2)cc1)c1ccc([N+](=O)[O-])o1,radioligand,10 µM,1
CN1CCN(CCCOc2ccc(=O)n(-c3ccc(Cl)c(Cl)c3)n2)CC1,,1 µM,17.2
N#Cc1cc(Cn2c(N3CCCC3)nc3ccccc32)ccc1F,,10 µM,-6.78
CCN(CC)c1ccc(C2Nc3ccc(C(=O)c4ccccc4)cc3NC3=C2C(=O)CC(C)(C)C3)cc1 (centres unmarked),radioligand,10 µM,9
Ic1cccc2cnccc12,radioligand,10 µM,-4
O=C(c1ccc(Cl)cc1)N(Cc1ccccc1)C1CCCCC1,,10 µM,10.9
CCCNc1nc2ccccc2n1Cc1ccc(Cl)cc1,,10 µM,12.4
O=C1N=C(N2CCCCN2)S/C1=C\c1ccc(F)cc1O,radioligand,10 µM,< 10
